A word on the GI50: it is the concentration at which growth is held to half of that of the control. For orientation: IC50 means the midpoint of a concentration-inhibition curve. High values mean lower potency, low ones higher potency. Broadly, the MRT inf is a mean duration of stay, worked out from the concentration-time curve. The term Cmax denotes the peak of the concentration-time curve. Broadly, the bioavailability is the share of a dose that reaches the circulation, judged against a reference dose that is usually intravenous. Lower therefore signals little systemic uptake. A word on the AUC(0-t): it is exposure summed from dosing to a finite time, without extrapolation to infinity.

Each structure is given as a SMILES string. Active and inactive are the calls of the source. No cut-off for these calls is given here. Some results are limits rather than exact numbers.

These results are taken from ChEMBL document CHEMBL4304743, “Discovery of ( E)- N1-(3-Fluorophenyl)- N3-(3-(2-(pyridin-2-yl)vinyl)-1 H-indazol-6-yl)malonamide (CHMFL-KIT-033) as a Novel c-KIT T670I Mutant Selective Kinase Inhibitor for Gastrointestinal Stromal Tumors (GISTs)” (J Med Chem, 2019).

The target in series [1] is Serine/threonine-protein kinase 25 (Homo sapiens, UniProt O00506). Put plainly: Binding affinity to wild-type human partial length STK25 (V14 to H295 residues) expressed in bacterial expression system assessed as enzyme remaining activity at 1 uM by Kinomescan assay relative to control. An outline of the steps:
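KINOMEscan competition binding panel of 468 kinases and mutants, compound at 1 μM; binding reported as percent of control.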

Series [2] can be described thus: Apparent clearance in Sprague-Dawley rat at 1 mg/kg, iv measured after 2 to 720 mins by LC-tandem mass spectrometry analysis. It counts as ADME, organism-based. The conditions noted are these: in vivo, read-out: CL(app) (converted). An outline of the steps:
(§1)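 Male Sprague-Dawley rats (190-210 g), fasted 12 h, randomized into two groups: 1 mg/kg i.v. or 10 mg/kg p.o., both formulated in 10% DMSO/90% of 5% glucose water. Blood sampled at 2-720 min (i.v.) or 5-720 min (p.o.). Plasma protein-precipitated with methanol, caffeine internal standard, LC-MS/MS. Noncompartmental analysis; triplicate, ±SD.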

Series [3] deals with Mast/stem cell growth factor receptor Kit (Homo sapiens), P10721 [UNDEFINED MUTATION]. Put plainly: Inhibition of c-KIT 560 to 578 deletion mutant in human GISTT1 cells assessed as reduction in c-KIT autophosphorylation at Y703 residue at 0.1 uM to 3 uM after 1 hr by Western blot analysis. It counts as cell-based. An outline of the steps: (§2)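 Serial compound dilutions applied for 1 h to GIST-T1, GIST-T1-T670I (CRISPR/Cas9 T670I knock-in, clone confirmed by Sanger sequencing) or GIST-5R cells in DMEM with 10% FBS. Cells then lysed and phospho-proteins detected by standard Western blotting.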
A general note: In western blotting, separated proteins are transferred to a membrane and probed.

For series [4], the system named is Mast/stem cell growth factor receptor Kit (Homo sapiens), P10721 [L576P]. Description: Binding affinity to human partial length c-KIT L576P mutant (Y545 to D952 residues) expressed in bacterial expression system assessed as enzyme remaining activity at 1 uM by Kinomescan method relative to control. An outline of the steps:
(§3)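 KINOMEscan binding profile (DiscoverX) run at 1 μM against a panel of 468 kinases and mutants. Read-out is percent of control (%Ctrl) remaining bound.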

The subject of series [5] is Mast/stem cell growth factor receptor Kit (Homo sapiens), P10721 [D820E]. Put plainly: Inhibition of TEL fused c-KIT D820E mutant (unknown origin) transfected in mouse BAF3 cells assessed as growth inhibition after 72 hrs by CCK8 assay. It counts as cell-based. An outline of the steps: (§4)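 Tel-c-KIT-transformed BaF3 lines (IL-3 independent) kept in RPMI 1640 with 10% FBS, 2% L-glutamine and pen/strep. Cells at 1.5 to 5 × 10^4 cells/mL mixed with graded compound and incubated 72 h at 37 °C, 5% CO2. Viability by CCK-8 absorbance at 450 nm, normalized to DMSO. GI50 from dose–response fit.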
Background: Tetrazolium dyes change colour on reduction, which living cells bring about.

The target of series [6] is Serine/threonine-protein kinase pim-3 (Homo sapiens, UniProt Q86V86). Description: Inhibition of wild-type human partial length PIM3 (G16 to A317 residues) expressed in bacterial expression system after 1 hr by Z-LYTE assay.
Series [7] concerns Mast/stem cell growth factor receptor Kit (Homo sapiens), P10721 [UNDEFINED MUTATION]. Put plainly: Inhibition of c-KIT 560 to 578 deletion/T670I double mutant in human GIST5R cells assessed as reduction in ERK phosphorylation at T202/Y204 residue at 0.1 uM to 3 uM after 1 hr by Western blot analysis. It counts as cell-based. An outline of the steps:
as §2

The target in series [8] is Mast/stem cell growth factor receptor Kit (Homo sapiens, UniProt P10721). Description: Inhibition of wild type TEL fused c-KIT (unknown origin) transfected in mouse BAF3 cells assessed as growth inhibition after 72 hrs by CCK8 assay. The format is cell-based. The conditions noted are these: baf3, 72 h. An outline of the steps: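 IL-3 independent BaF3 cells stably expressing tel-c-KIT wt or tel-c-KIT T670I, grown in RPMI 1640 with 10% FBS, 2% L-glutamine, 37 °C, 5% CO2. Suspension cells at 1.5 to 5 × 10^4 cells/mL mixed with serial compound dilutions and incubated 72 h. Viability read by CCK-8 absorbance at 450 nm, normalized to DMSO; GI50 from curve fit. Selectivity is wt GI50 over T670I GI50.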

Series [9] relates to Mast/stem cell growth factor receptor Kit (Homo sapiens), P10721 [UNDEFINED MUTATION]. Put plainly: Binding affinity to human partial length c-KIT V559D/[…] double mutant (Y545 to D952 residues) expressed in bacterial expression system assessed as enzyme remaining activity at 1 uM by Kinomescan method relative to control. An outline of the steps: as §3
The nature of series [10]: MRT (0 to infinity) in mouse at 1 mg/kg, iv measured after 2 to 720 mins by LC-tandem mass spectrometry analysis. It counts as ADME, organism-based. To be noted: in vivo.
Series [11] is described as follows: Cmax in Sprague-Dawley rat at 1 mg/kg, iv measured after 2 to 720 mins by LC-tandem mass spectrometry analysis. The format is ADME, organism-based. Also noted: dose 1 mg/kg, route intravenous. The conditions noted are these: in vivo. An outline of the steps:
as §1

The nature of series [12]: Oral bioavailability in mouse at 10 mg/kg measured after 5 to 720 mins by LC-tandem mass spectrometry analysis. The format is ADME, organism-based. The conditions noted are these: in vivo.
In series [13] the test system is Mast/stem cell growth factor receptor Kit (Homo sapiens), P10721 [UNDEFINED MUTATION]. Description: Inhibition of c-KIT 560 to 578 deletion/T670I double mutant in human GISTT1 cells assessed as reduction in ERK phosphorylation at T202/Y204 residue at 0.1 uM to 3 uM after 1 hr by Western blot analysis. The format is cell-based. An outline of the steps: as §2
For series [14] the test system is unchanged. Description: Inhibition of c-KIT 560 to 578 deletion/T670I double mutant in human GISTT1 cells assessed as reduction in S6 phosphorylation at S235/S236 residue at 0.1 uM to 3 uM after 1 hr by Western blot analysis. The format is cell-based. An outline of the steps: as §2
Series [15] is described as follows: Apparent clearance in mouse at 1 mg/kg, iv measured after 2 to 720 mins by LC-tandem mass spectrometry analysis. The format is ADME, organism-based. To be noted: in vivo, read-out: CL(app) (converted). An outline of the steps:
(§5)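 Mice dosed 1 mg/kg i.v. or 10 mg/kg p.o.; plasma drug levels by LC-MS/MS, parameters by noncompartmental analysis; values not from triplicate testing.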

The test system of series [16] is Mast/stem cell growth factor receptor Kit (Homo sapiens), P10721 [V559A]. Description: Inhibition of TEL fused c-KIT V559A mutant (unknown origin) transfected in mouse BAF3 cells assessed as growth inhibition after 72 hrs by CCK8 assay. It counts as cell-based. An outline of the steps:
as §4

A short description of series [17]: AUC (0 to t) in mouse at 10 mg/kg, po measured after 5 to 720 mins by LC-tandem mass spectrometry analysis. It counts as ADME, organism-based. To be noted: in vivo. An outline of the steps:
as §5

In a further series the test system is Homo sapiens. Put plainly: Antitumor activity against human GIST5R cells xenografted in po dosed nude mouse assessed as reduction in tumor size administered […] via gavage for 28 days post tumor inoculation. The format is functional, organism-based. An outline of the steps:
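Female nu/nu mice (5 weeks old) given subcutaneous right-flank GIST-5R cells in Matrigel. Dosing began at tumors of 200-400 mm3; randomized, 4 mice per group. Daily oral dosing (QD) at 25, 50 or 100 mg/kg in 0.5% methylcellulose/0.4% Tween80, or vehicle alone, for 28 days. Body weight and tumor volume, (W²×L)/2, measured daily; mean±SEM.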
(In general: Xenograft models place foreign cells or tissue in a host animal.)

Series [18] in a line: AUC (0 to t) in mouse at 1 mg/kg, iv measured after 2 to 720 mins by LC-tandem mass spectrometry analysis. The format is ADME, organism-based. The conditions noted are these: in vivo. An outline of the steps:
as §5

The subject of series [19] is Mast/stem cell growth factor receptor Kit (Homo sapiens), P10721 [N822K]. Put plainly: Inhibition of TEL fused c-KIT N822K mutant (unknown origin) transfected in mouse BAF3 cells assessed as growth inhibition after 72 hrs by CCK8 assay. It counts as cell-based. An outline of the steps: as §4

Mast/stem cell growth factor receptor Kit (Homo sapiens), P10721 [UNDEFINED MUTATION], sequence (P10721 whole entry, looked up, stated change not applied, the tested form may be a part): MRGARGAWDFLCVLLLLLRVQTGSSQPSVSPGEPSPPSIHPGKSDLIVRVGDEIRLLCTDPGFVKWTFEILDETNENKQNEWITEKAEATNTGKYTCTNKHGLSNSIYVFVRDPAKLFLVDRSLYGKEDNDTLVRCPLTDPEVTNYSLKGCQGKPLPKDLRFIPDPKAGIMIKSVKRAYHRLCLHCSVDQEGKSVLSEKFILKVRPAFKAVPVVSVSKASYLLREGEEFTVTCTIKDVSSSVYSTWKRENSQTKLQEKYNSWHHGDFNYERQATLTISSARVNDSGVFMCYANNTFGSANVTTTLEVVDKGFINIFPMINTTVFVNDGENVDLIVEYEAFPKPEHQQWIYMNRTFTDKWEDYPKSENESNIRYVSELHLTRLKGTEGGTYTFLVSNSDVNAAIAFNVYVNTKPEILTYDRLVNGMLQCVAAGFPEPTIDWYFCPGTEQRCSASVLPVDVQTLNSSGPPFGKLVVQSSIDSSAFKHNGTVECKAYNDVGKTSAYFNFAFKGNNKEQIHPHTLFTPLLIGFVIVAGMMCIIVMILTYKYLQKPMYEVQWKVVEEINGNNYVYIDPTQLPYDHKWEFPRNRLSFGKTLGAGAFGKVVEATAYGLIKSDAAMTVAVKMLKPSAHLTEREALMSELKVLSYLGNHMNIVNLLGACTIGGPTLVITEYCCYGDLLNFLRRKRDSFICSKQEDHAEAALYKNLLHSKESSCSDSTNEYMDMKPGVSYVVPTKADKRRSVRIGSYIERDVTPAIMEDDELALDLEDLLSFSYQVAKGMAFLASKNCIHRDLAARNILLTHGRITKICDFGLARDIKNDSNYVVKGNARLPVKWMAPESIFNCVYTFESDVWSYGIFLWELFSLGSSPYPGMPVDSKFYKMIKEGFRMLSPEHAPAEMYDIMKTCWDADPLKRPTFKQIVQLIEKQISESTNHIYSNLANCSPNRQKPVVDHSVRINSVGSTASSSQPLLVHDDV
Mast/stem cell growth factor receptor Kit (Homo sapiens), P10721 [V559A], sequence (P10721 whole entry V559A, the tested form may be a part): as the sequence (P10721 whole entry, looked up, stated change not applied, the tested form may be a part) above, with V559A counted along it
Mast/stem cell growth factor receptor Kit (Homo sapiens), P10721 [D820E], sequence (P10721 whole entry D820E, the tested form may be a part): as the sequence (P10721 whole entry, looked up, stated change not applied, the tested form may be a part) above, with D820E counted along it
Mast/stem cell growth factor receptor Kit (Homo sapiens), P10721 [L576P], sequence (P10721 whole entry L576P, the tested form may be a part): as the sequence (P10721 whole entry, looked up, stated change not applied, the tested form may be a part) above, with L576P counted along it
Mast/stem cell growth factor receptor Kit (Homo sapiens), P10721 [N822K], sequence (P10721 whole entry N822K, the tested form may be a part): as the sequence (P10721 whole entry, looked up, stated change not applied, the tested form may be a part) above, with N822K counted along it
Serine/threonine-protein kinase 25, sequence (O00506 whole entry, looked up, the tested form may be a part): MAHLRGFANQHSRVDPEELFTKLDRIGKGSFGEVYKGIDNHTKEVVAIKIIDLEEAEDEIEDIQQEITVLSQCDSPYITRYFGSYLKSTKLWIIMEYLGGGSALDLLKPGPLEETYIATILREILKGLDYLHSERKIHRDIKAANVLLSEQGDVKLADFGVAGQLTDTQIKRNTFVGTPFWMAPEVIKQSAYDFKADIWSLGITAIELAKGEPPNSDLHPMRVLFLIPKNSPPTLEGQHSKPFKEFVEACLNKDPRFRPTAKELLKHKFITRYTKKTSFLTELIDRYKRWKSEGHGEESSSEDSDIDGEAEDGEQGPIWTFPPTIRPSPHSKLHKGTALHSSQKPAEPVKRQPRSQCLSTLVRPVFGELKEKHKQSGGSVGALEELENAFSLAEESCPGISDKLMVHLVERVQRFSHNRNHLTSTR
Mast/stem cell growth factor receptor Kit, sequence (P10721 whole entry, the tested form may be a part): as the sequence (P10721 whole entry, looked up, stated change not applied, the tested form may be a part) above

Take `O=C(CC(=O)Nc1ccc2c(/C=C/c3ccccn3)n[nH]c2c1)Nc1cccc(F)c1`: the Activity was 0% in series [1], < 1% in series [4] and < 1% in series [9]. In addition, the clearance in series [2] was 3.3 L/h/kg; in series [15], 1.1 L/h/kg. For the same compound, the inhibition entry in series [3], in [7], in [13] and in series [14] was “Active” throughout. Further, the GI50 came out at 0.868 µM in series [5], 1.15 µM in [8], 0.031 µM in [16] and 6.06 µM in series [19]. Also, the IC50 in series [6] is > 10 µM. The compound further came in with an MRT inf in [10] of 24 min. Further, in series [11], the peak concentration (Cmax) is 0.379 µg/mL. The compound further displayed a bioavailability in series [12] of 16.4%. The results for the AUC(0-t) in series [17] and in [18] were 1.47 µg·h/mL and 0.898 µg·h/mL, respectively. Besides, the inhibition result with Homo sapiens is “Dose-dependent effect”.
